MBD2 DNA inh – inhibitors of human MBD2 binding to methylated oligonucleotide | Q9UBB5 | TR-FRET | inhibition, % at 4.4 µM | 0.31% of 370,000 active | AID 686964; in the data active means inhibition above about 13%
LEDGF integ inh – blocks HIV-1 LEDGF/p75-dependent DNA integration; TR-FRET IN-LEDGF/p75 DNA integration, Eu/Cy5; inhibition, % at 3.7 µM; 0.64% of 370,000 active;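 active means inhibition above the screen-wide mean plus 3 SD, cut at about 13% in these data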;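 further: signal is the Cy5 over europium emission ratio at 671 and 618 nm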
RBBP9 inh – blocks human serine hydrolase RBBP9; O75884; recombinant RBBP9, FP-Rh probe fluorescence polarization; inhibition, % at 7.94 µM; 0.2% of 220,000 active; AID 1515;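 active means inhibition above the campaign mean of all tested compounds plus 3 SD, cut at about 14% in these data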
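Test system – recombinant human RBBP9 · Input – RBBP9 2.5 µM in dispensing solution, pre-mixing · Medium – Tris buffer pH 8.0, NaCl, Pluronic · Schedule – preincubation 30 min plus labeling 45 min at 25 °C · Measured by – fluorescence polarization · Measure – % inhibition · Controls – DMSO and no-protein wells · Replicates – one well per compound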
UHRF1 binding – human UHRF1 methylated DNA binding inhibitors | Q96T88 | UHRF1 binding to methylated oligo, TR-FRET | inhibition, % at 4.4 µM | 0.75% of 370,000 active | AID 687016; in the data active means inhibition above about 21%;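 further: UHRF1 SRA domain binding a hemimethylated CpG hairpin DNA probe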
PRMT1 inh – inhibitors of human PRMT1 | recombinant PRMT1, activity-based probe fluorescence polarization | Q99873 | inhibition, % at 2.79 µM | 1.3% of 370,000 active;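 active means inhibition above about 21% made by adding two undisclosed values, limit read from the data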
ABHD5-PLIN5 inh – inhibitors of human ABHD5-perilipin-5 interaction | Q00G26+Q8WTS1 | Split G. princeps luciferase complementation, luminescence, 4 h | inhibition, % at 4 µM | 0.78% of 360,000 active | AID 602281;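 active means inhibition above the mean inhibition across every tested compound plus 3 SD, cut at about 22% in these data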
Target sequence (Q00G26 whole entry, looked up): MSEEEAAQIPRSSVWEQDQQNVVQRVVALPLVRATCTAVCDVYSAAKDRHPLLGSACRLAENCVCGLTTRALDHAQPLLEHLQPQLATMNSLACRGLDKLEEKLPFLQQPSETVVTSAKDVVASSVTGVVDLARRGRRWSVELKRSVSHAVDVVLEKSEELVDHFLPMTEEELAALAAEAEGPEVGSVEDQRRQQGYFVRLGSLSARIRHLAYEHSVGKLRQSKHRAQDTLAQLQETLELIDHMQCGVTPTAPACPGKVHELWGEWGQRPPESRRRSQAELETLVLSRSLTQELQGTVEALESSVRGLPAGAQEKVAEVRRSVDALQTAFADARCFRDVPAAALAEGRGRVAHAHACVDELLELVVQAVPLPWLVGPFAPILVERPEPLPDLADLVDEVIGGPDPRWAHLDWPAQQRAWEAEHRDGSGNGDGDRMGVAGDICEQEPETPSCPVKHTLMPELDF
Target sequence (Q8WTS1 whole entry, looked up): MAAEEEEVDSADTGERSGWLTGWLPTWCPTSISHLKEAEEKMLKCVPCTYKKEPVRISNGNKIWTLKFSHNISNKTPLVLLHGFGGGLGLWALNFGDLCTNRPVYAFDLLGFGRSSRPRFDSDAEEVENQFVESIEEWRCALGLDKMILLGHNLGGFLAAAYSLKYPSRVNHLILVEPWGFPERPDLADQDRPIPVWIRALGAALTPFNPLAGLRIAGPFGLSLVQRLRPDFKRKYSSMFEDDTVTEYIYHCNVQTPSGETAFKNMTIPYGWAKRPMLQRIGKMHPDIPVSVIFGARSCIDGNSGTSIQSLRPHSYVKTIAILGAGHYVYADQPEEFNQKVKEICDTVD
ABHD5 PLIN5 conf – ABHD5-PLIN5 interaction inhibition, confirmed; shares compounds with ABHD5-PLIN5 inh; biochemical ABHD5-PLIN5 interaction, luminescence; 67% of 2,200 active; inhibition, % at 4 µM; in the data active means inhibition above about 23%
HNF4 split-luc – HNF4 split-luciferase signal hit, counter-screen. shares compounds with ABHD5-PLIN5 inh. HNF4 dimerization, luminescence, biochemical. inhibition, % at 4 µM. 77% of 2,200 active. AID 651674;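 active means mean inhibition across replicate wells exceeding the computed hit threshold, cut at about 13% in these data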;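 further: light from luciferase halves that rejoin when HNF4 fusion proteins dimerize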
Of the large screens only hits and unclear results are named; the others gave an inactive call (follow-up assays come after a bar, where shown). Hits are enriched below; roughly 3.1% of the tested compounds scored in any of these assays.

COc1ccccc1/C=C/C(=O)c1cc(Br)ccc1OC(=O)c1ccco1	ABHD5-PLIN5 inh 66 | ABHD5 PLIN5 conf 94 | HNF4 split-luc 74
CN(C)c1cc[n+](CC(=O)Nc2cc(C(F)(F)F)ccc2Cl)cc1	none
COc1ccccc1NC(=O)CC1C(=O)NCCN1C(=O)Nc1ccc(Cl)c(Cl)c1 (configuration not stated)	ABHD5-PLIN5 inh 24 | ABHD5 PLIN5 conf inactive | HNF4 split-luc inactive
CC(COc1cccc(C#N)c1)CN1CCC(C(O)(c2ccccc2)c2ccccc2)CC1 (configuration not stated)	none (no result: RBBP9 inh, ABHD5-PLIN5 inh)
Nc1c(/C=C2/C=CC(=O)C(O)=C2)c(=O)nc2sc(CC(=O)N3CCCC3)nn12	none (no result: RBBP9 inh)
CSC1=NC(C)(C)C=C(/C=C/c2ccc(Cl)cc2)N1	ABHD5-PLIN5 inh 24 | ABHD5 PLIN5 conf 45 | HNF4 split-luc 43
Cc1ccc(/C=C/C(=O)c2cc(Br)ccc2OC(=O)c2ccco2)cc1	ABHD5-PLIN5 inh 74 | ABHD5 PLIN5 conf 95 | HNF4 split-luc 74
CCOc1ccc(S(=O)(=O)N(CC(=O)NCc2cccnc2)c2ccc(F)cc2)cc1	ABHD5-PLIN5 inh 40 (no result: RBBP9 inh) | ABHD5 PLIN5 conf inactive | HNF4 split-luc inactive
CCOC(=O)c1cc2c(=O)n3cccc(C)c3nc2n(Cc2ccco2)c1=NC(=O)c1cccnc1	ABHD5-PLIN5 inh 24 | ABHD5 PLIN5 conf 46 | HNF4 split-luc 58
CCOc1cc(CNCCO)cc(Br)c1OCc1ccc(Cl)cc1	ABHD5-PLIN5 inh 25 | ABHD5 PLIN5 conf inactive | HNF4 split-luc inactive
Clc1ccc(CNc2ncccn2)cc1	none (no result: RBBP9 inh)
COc1ccc(OC)c(C2C(C#N)=C(N)Oc3c2c(C)nn3-c2ccc(C)cc2)c1 (configuration not stated)	none
Cc1ccc(CN(C)C(=O)CCc2nc3sc4c(c3c(=O)[nH]2)CCCC4)o1	ABHD5-PLIN5 inh 32 (no result: RBBP9 inh) | ABHD5 PLIN5 conf inactive | HNF4 split-luc 29
COc1ccc(CN2CN3Cc4cc(F)ccc4C3CS2(=O)=O)cc1 (configuration not stated)	none (no result: RBBP9 inh, ABHD5-PLIN5 inh)
CC1(C)COC(/C=C/c2cccc([N+](=O)[O-])c2)=N1	ABHD5-PLIN5 inh 29 | ABHD5 PLIN5 conf 46 | HNF4 split-luc 49
CC(C)c1nnc(NC(=O)CCS(=O)(=O)c2nc(-c3cccs3)cc(C(F)(F)F)n2)s1	ABHD5-PLIN5 inh 37 | ABHD5 PLIN5 conf 76 | HNF4 split-luc 89
C=C1C(=O)OC2C1CCC(C)C1C=CC(=O)C12C (configuration not stated)	none (no result: RBBP9 inh)
O=C1NC(=O)C2(CCc3ccccc32)N1 (configuration not stated)	none
NC(=O)NCCC1=CCCCC1	none
CCn1c(=O)n(CC(=O)N2CCOCC2)c(=O)c2ccccc21	none (no result: RBBP9 inh, ABHD5-PLIN5 inh)
O=C1C(=C(I)I)c2ccccc2-c2ccccc21	ABHD5-PLIN5 inh 43 (no result: RBBP9 inh) | ABHD5 PLIN5 conf 101 | HNF4 split-luc 102
O=C1NC(=S)S/C1=C/c1ccc(N2CCOCC2)o1	ABHD5-PLIN5 inh 44 (no result: MBD2 DNA inh, LEDGF integ inh, UHRF1 binding, PRMT1 inh) | ABHD5 PLIN5 conf 42 | HNF4 split-luc 106
Cc1ccc2nc3cc([N+](=O)[O-])cc([N+](=O)[O-])c3cc2c1	ABHD5-PLIN5 inh 39 | ABHD5 PLIN5 conf 89 | HNF4 split-luc 47
COc1cc(/C=N/n2nnnc2N)ccc1OC(C)=O	none (no result: RBBP9 inh)
CNC(=S)N(CCc1c(C)[nH]c2ccc(C)cc12)Cc1ccco1	ABHD5-PLIN5 inh 31 | ABHD5 PLIN5 conf inactive | HNF4 split-luc inactive
C[C@@H]1CN(c2ccc(N3CCN(C(=O)OC(C)(C)C)C[C@H]3C)cc2C#N)CCN1Cc1ccccc1	none (no result: RBBP9 inh, ABHD5-PLIN5 inh)
Cc1ccc(NC(=O)C2=C(c3ccccc3)S(=O)(=O)CCS2(=O)=O)cc1	PRMT1 inh 62, ABHD5-PLIN5 inh 83 | ABHD5 PLIN5 conf 100 | HNF4 split-luc 110
CC(C)C[C@@H]1COc2cc(Br)ccc2S(=O)(=O)N1Cc1cn(CCC2OCCCO2)nn1	none (no result: RBBP9 inh, ABHD5-PLIN5 inh)
CCOC(=O)c1c(C)[nH]c(N=Nc2ccc(C)cc2C)c1C	none
O=S1(=O)c2ccc(N3CCN(Cc4ccccc4F)CC3)cc2Oc2ccccc2CN1Cc1cn(Cc2ccc(C(F)(F)F)cc2)nn1	none (no result: RBBP9 inh, ABHD5-PLIN5 inh)
COc1ccc(CNS(=O)(=O)/C=C/c2ccc(OC)cc2CNC(=O)OC(C)(C)C)cc1	none (no result: RBBP9 inh, ABHD5-PLIN5 inh)
CC1C/C(=C/c2cccn2C)C(=O)/C(=C/c2cccn2C)C1 (configuration not stated)	ABHD5-PLIN5 inh 42 | ABHD5 PLIN5 conf inactive | HNF4 split-luc 54
CC1=C(C(=O)OC(C)C)C(c2ccc(Cl)cc2)n2c(sc(=Cc3ccc(OCC(=O)O)cc3)c2=O)=N1 (configuration not stated)	none (no result: RBBP9 inh)
COC(=O)[C@]12C[C@H](CC(=O)NCc3cccc4ccccc34)C(=O)N(Cc3ccco3)C1=C[C@H](C(C)(C)C)O[C@@H]2C	none (no result: RBBP9 inh, ABHD5-PLIN5 inh)
Cc1cccc(CS(=O)(=O)c2ncc(Cl)c(C(=O)NCc3ccccc3)n2)c1	PRMT1 inh 24, ABHD5-PLIN5 inh 34 (no result: RBBP9 inh) | ABHD5 PLIN5 conf 92 | HNF4 split-luc 106
CCN1CCCCC(NC(=O)c2cc(OC)c(OC)c(OC)c2)C1=O (configuration not stated)	none (no result: RBBP9 inh, ABHD5-PLIN5 inh)
CS(=O)(=O)c1ccc(Sc2nc3ccccc3s2)c([N+](=O)[O-])c1	none (no result: MBD2 DNA inh, LEDGF integ inh, UHRF1 binding, PRMT1 inh)
CC[C@@H]1CC=C[C@H]2[C@H]1C(=O)N(Cc1ccccc1)[C@H]2c1ccoc1	ABHD5-PLIN5 inh 24 (no result: MBD2 DNA inh, LEDGF integ inh, RBBP9 inh, UHRF1 binding, PRMT1 inh) | ABHD5 PLIN5 conf 37 | HNF4 split-luc 35
O=C1N/C(=C/c2ccc(N3CCOCC3)o2)C(=O)N1c1ccccc1	PRMT1 inh 46, ABHD5-PLIN5 inh 80 | ABHD5 PLIN5 conf 63 | HNF4 split-luc 99
COC(=O)c1ccc(C)c(NC(=O)CCSc2ccc(C)cc2)c1	none
COc1ccccc1NC(=O)c1sc2nc(-c3ccco3)ccc2c1N	none (no result: MBD2 DNA inh, LEDGF integ inh, UHRF1 binding, PRMT1 inh)
O=C(Nc1c(-c2ccc3c(c2)OCO3)[nH][nH]c1=O)c1ccccc1	none (no result: RBBP9 inh)
COc1cc(C=NN=c2sc3ccccc3n2C)ccc1OCCO	none (no result: RBBP9 inh, ABHD5-PLIN5 inh)
O=[N+]([O-])c1cccc(N/N=C/c2cc([N+](=O)[O-])ccc2O)c1	none
COCCCN1CCN(C2Cc3ccccc3Sc3ccc(Cl)cc32)CC1 (configuration not stated)	ABHD5-PLIN5 inh 25 | ABHD5 PLIN5 conf inactive | HNF4 split-luc inactive
Cc1ccc(-c2oc3ncnc(N)c3c2-c2ccc(C)cc2)cc1	ABHD5-PLIN5 inh 24 | ABHD5 PLIN5 conf inactive | HNF4 split-luc inactive
